Compound activity from PubChem.
pPAFAH FP inh = inhibitors of human plasma PAF acetylhydrolase (pPAFAH). Q13093. recombinant pPAFAH, FP-rhodamine probe fluorescence polarization. inhibition, % at 3.39 µM. 330,000 compounds, 1.5% hits. AID 463082;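 active means inhibition above the mean inhibition across the screen plus 3 SD, cut at about 25% in these data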;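 further: inhibitors block binding of the rhodamine activity-based probe so polarization drops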
PAFAH1B3 FP inh = inhibitors of human PAFAH1B3; inhibition, % at 3.39 µM; recombinant PAFAH1B3, FP-rhodamine probe, fluorescence polarization; 340,000 compounds, 0.28% hits;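 active means inhibition above the screen-wide average of all tested compounds plus 3 SD, cut at about 25% in these data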
Target sequence (Q15102 whole entry, looked up): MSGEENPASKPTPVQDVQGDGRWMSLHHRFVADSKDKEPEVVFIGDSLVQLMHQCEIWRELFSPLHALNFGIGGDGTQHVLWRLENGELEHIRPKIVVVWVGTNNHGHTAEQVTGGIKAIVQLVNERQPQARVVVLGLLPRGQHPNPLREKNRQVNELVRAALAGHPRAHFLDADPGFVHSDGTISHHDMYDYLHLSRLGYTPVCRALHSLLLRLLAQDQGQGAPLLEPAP
PAFAH2 inh = inhibitors of human PAFAH2. Q99487. recombinant PAFAH2, FP-rhodamine activity probe, fluorescence polarization. inhibition, % at 3.39 µM. 340,000 compounds, 0.99% hits. AID 492956;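 active means inhibition above the mean over all tested compounds plus 3 SD, cut at about 30% in these data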;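 further: inhibitors block probe labeling of enzyme so polarization drops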
IMP-1 inhibitor = blocks Pseudomonas aeruginosa IMP-1 metallo-beta-lactamase; purified IMP-1, nitrocefin hydrolysis, epi-absorbance fluorescence; inhibition, % at 5.6 µM; 290,000 compounds, 0.45% hits; AID 1556;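 active means inhibition above the mean plus 3 SD of all compounds in the same screening run, cut at about 4.5% in these data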
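System: Purified recombinant IMP-1 metallo-beta-lactamase enzyme | Measured by: Fluorescence quenching readout, ex 480/em 530 nm | Replication: Singlicate | Incubation: 15 min preincubation plus 25 min reaction at 25 °C | Evaluation: Percent inhibition from optical density relative to buffer-blank wells | Benchmarks: DMSO with and without IMP-1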
VIM-2 inhibitor = blocks Pseudomonas aeruginosa VIM-2 metallo-beta-lactamase | 290,000 compounds, 0.89% hits | inhibition, % at 5.6 µM | purified VIM-2, nitrocefin hydrolysis, epi-absorbance fluorescence;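 active means inhibition above the mean of all tested compounds plus 3 SD, cutoff set per screening run, cut at about 7.5% in these data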;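 further: red hydrolysis product quenches plate fluorescence so inhibitors raise well fluorescence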
PAFAH1B2 inh = inhibitors of human PAFAH1B2 | 340,000 compounds, 1.2% hits | inhibition, % at 3.39 µM | recombinant PAFAH1B2, FP-rhodamine activity probe, fluorescence polarization;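 active means inhibition above the mean of all tested compounds plus 3 SD, cut at about 24% in these data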
Target sequence (P68402 whole entry, looked up): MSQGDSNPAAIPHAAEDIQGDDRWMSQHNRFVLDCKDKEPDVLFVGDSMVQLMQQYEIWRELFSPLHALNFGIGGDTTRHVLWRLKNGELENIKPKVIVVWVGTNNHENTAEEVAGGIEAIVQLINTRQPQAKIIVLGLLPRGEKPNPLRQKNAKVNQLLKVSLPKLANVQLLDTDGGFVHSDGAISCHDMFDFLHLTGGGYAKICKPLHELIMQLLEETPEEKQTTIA
pPAFAH FP conf = pPAFAH (human) inhibition, confirmed. 2,300 compounds, 72% hits. shares compounds with pPAFAH FP inh. inhibition, % at 3.39 µM. recombinant pPAFAH, FP-Rh probe fluorescence polarization;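 active means mean inhibition of the triplicate above the hit cutoff set for the earlier primary screen, cut at about 25% in these data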
A number is an active result. A selection: hits, their analogues and other compounds. The true share with any hit is near 3.6%.

For O=[N+]([O-])c1cccc(NC(=S)Nc2nc(-c3ccccc3Cl)cs2)c1 the results were pPAFAH FP inh 39, PAFAH1B3 FP inh inactive, PAFAH2 inh inactive, IMP-1 inhibitor inactive, VIM-2 inhibitor inactive, PAFAH1B2 inh inactive and pPAFAH FP conf inactive.
CCOc1ccccc1C(=O)NCC(=O)OCc1csc(CC(=O)Nc2ccc(C)cc2)n1 was read as pPAFAH FP inh 36.7, PAFAH1B3 FP inh inactive, PAFAH2 inh inactive, PAFAH1B2 inh inactive and pPAFAH FP conf inactive.
Screening COc1ccc(C=NNc2ccc(S(=O)(=O)Nc3ccccc3C(=O)O)cc2[N+](=O)[O-])c(OC)c1 returned pPAFAH FP inh 63, PAFAH1B3 FP inh 29, PAFAH2 inh 56, PAFAH1B2 inh 34 and pPAFAH FP conf 91.
CCOC(=O)c1cc(-c2ccc(/C=C3/C(=O)NC(=O)C(C#N)=C3C)o2)ccc1Cl was read as pPAFAH FP inh 46, PAFAH1B3 FP inh inactive, PAFAH2 inh inactive, IMP-1 inhibitor inactive, VIM-2 inhibitor inactive, PAFAH1B2 inh inactive and pPAFAH FP conf 48.
`Cc1nn(-c2ccccc2)c2nc(C(F)F)cc(C(F)F)c12` gave pPAFAH FP inh inactive, PAFAH1B3 FP inh inactive, PAFAH2 inh inactive and PAFAH1B2 inh inactive.
For COc1ccc(C(=O)NCCS(=O)(=O)NCc2ccc3c(c2)OCO3)cc1 the results were pPAFAH FP inh 39, PAFAH1B3 FP inh inactive, PAFAH2 inh inactive, PAFAH1B2 inh inactive and pPAFAH FP conf inactive.
CCC(C)(C)NC(=O)/C=C/c1ccc(OC)c(S(=O)(=O)N2CCOCC2)c1 was read as pPAFAH FP inh inactive, PAFAH1B3 FP inh inactive, PAFAH2 inh inactive, IMP-1 inhibitor inactive, VIM-2 inhibitor inactive and PAFAH1B2 inh inactive.
Screening O=C(CN1C(=O)C2CC=CCC2C1=O)Nc1nc(-c2ccc(F)c(F)c2)cs1 (configuration not stated) returned pPAFAH FP inh inactive, PAFAH1B3 FP inh inactive, PAFAH2 inh inactive and PAFAH1B2 inh inactive.
Cc1cc(SCC(=O)OCC(=O)N(C)c2ccccc2)nc2ccccc12 was read as pPAFAH FP inh inactive, PAFAH1B3 FP inh inactive, PAFAH2 inh inactive and PAFAH1B2 inh inactive.
`CN(C(=O)c1ccc2c(c1)OCO2)C1CCS(=O)(=O)C1` (configuration not stated) gave pPAFAH FP inh inactive, PAFAH1B3 FP inh inactive, PAFAH2 inh inactive and PAFAH1B2 inh inactive.
`CCCSC1=N/C(=C\C=C\c2ccco2)C(=O)S1` gave pPAFAH FP inh 45, PAFAH1B3 FP inh inactive, PAFAH2 inh 45, IMP-1 inhibitor inactive, VIM-2 inhibitor inactive, PAFAH1B2 inh inactive and pPAFAH FP conf inactive.
Screening CCCc1cc2c(-c3ccccc3)cc(=O)oc2cc1OCc1ccc(C(=O)O)o1 returned pPAFAH FP inh 54, PAFAH1B3 FP inh inactive, PAFAH2 inh inactive, IMP-1 inhibitor inactive, VIM-2 inhibitor inactive, PAFAH1B2 inh inactive and pPAFAH FP conf 48.
CC(C)(C)c1cc(NCCCn2ccnc2)n2ncc(-c3ccc(Cl)cc3)c2n1 was read as pPAFAH FP inh 39, PAFAH1B3 FP inh inactive, PAFAH2 inh inactive, IMP-1 inhibitor inactive, VIM-2 inhibitor inactive, PAFAH1B2 inh inactive and pPAFAH FP conf inactive.
O=C(/C=C/c1ccccc1)c1cc(Br)ccc(=O)c1O was read as pPAFAH FP inh 36, PAFAH1B3 FP inh inactive, PAFAH2 inh 37, IMP-1 inhibitor inactive, VIM-2 inhibitor inactive, PAFAH1B2 inh inactive and pPAFAH FP conf inactive.
For CCOc1ccccc1N(C)C(=O)CCS(=O)(=O)c1ccc2c(c1)NC(=O)C(C)S2 (configuration not stated) the results were pPAFAH FP inh inactive, PAFAH1B3 FP inh inactive, PAFAH2 inh inactive, IMP-1 inhibitor inactive, VIM-2 inhibitor inactive and PAFAH1B2 inh inactive.
`C=CCNC(=O)c1onc(CSc2ccc(C)c(C)c2)c1C(=O)O` gave pPAFAH FP inh inactive, PAFAH1B3 FP inh inactive, PAFAH2 inh inactive, IMP-1 inhibitor inactive, VIM-2 inhibitor inactive and PAFAH1B2 inh inactive.
Screening c1ccc(C2NCCNC2c2ccccc2)cc1 (configuration not stated) returned PAFAH1B3 FP inh inactive, PAFAH2 inh inactive and PAFAH1B2 inh inactive.
CC(=O)N(C)C1=C(O)c2ccccc2C(=O)C1=O was read as pPAFAH FP inh inactive, PAFAH1B3 FP inh inactive, PAFAH2 inh inactive, IMP-1 inhibitor inactive, VIM-2 inhibitor inactive and PAFAH1B2 inh inactive.
Screening Oc1cccc(/C=N/NC(=S)NCCN2CCOCC2)c1O returned pPAFAH FP inh 40.9, PAFAH1B3 FP inh inactive, PAFAH2 inh inactive, IMP-1 inhibitor inactive, VIM-2 inhibitor inactive, PAFAH1B2 inh inactive and pPAFAH FP conf inactive.
Screening CN1CCS/C1=C/C=C1/SC(=S)N(Cc2ccccc2)C1=O returned pPAFAH FP inh 36, PAFAH1B3 FP inh inactive, PAFAH2 inh inactive, IMP-1 inhibitor inactive, VIM-2 inhibitor inactive, PAFAH1B2 inh inactive and pPAFAH FP conf 27.
For Cc1nc2ccccc2c(=O)n1/N=C/c1ccc(O)c(O)c1O the results were pPAFAH FP inh 86.8, PAFAH1B3 FP inh 27.1, PAFAH2 inh 45.5, IMP-1 inhibitor inactive, VIM-2 inhibitor inactive, PAFAH1B2 inh inactive and pPAFAH FP conf 46.7.
`N#Cc1cc2c(=O)n3ccccc3nc2n(Cc2ccco2)c1=NC(=O)c1ccco1` gave pPAFAH FP inh 37, PAFAH1B3 FP inh inactive, PAFAH2 inh inactive, IMP-1 inhibitor inactive, VIM-2 inhibitor inactive, PAFAH1B2 inh inactive and pPAFAH FP conf inactive.
For CCOc1ccc(-n2c(C)cc(/C=N/Nc3nc(C)cc(=O)[nH]3)c2C)cc1 the results were pPAFAH FP inh 43, PAFAH1B3 FP inh inactive, PAFAH2 inh inactive, IMP-1 inhibitor inactive, VIM-2 inhibitor inactive, PAFAH1B2 inh inactive and pPAFAH FP conf 85.
Screening CCOc1ccccc1OCCC(=O)OCC(=O)Nc1c(C)cc(C)cc1C returned pPAFAH FP inh inactive, PAFAH1B3 FP inh inactive, PAFAH2 inh inactive and PAFAH1B2 inh inactive.
Screening O=C(Oc1nsnc1N1CCOCC1)N1CCCCC1 returned pPAFAH FP inh 57, PAFAH1B3 FP inh inactive, PAFAH2 inh inactive, IMP-1 inhibitor inactive, VIM-2 inhibitor inactive, PAFAH1B2 inh inactive and pPAFAH FP conf 50.
Screening N#Cc1c(-c2ccccc2Cl)cc(-c2ccccc2)nc1Br returned pPAFAH FP inh 35.2, PAFAH1B3 FP inh inactive, PAFAH2 inh inactive, IMP-1 inhibitor inactive, VIM-2 inhibitor inactive, PAFAH1B2 inh inactive and pPAFAH FP conf inactive.
`COc1ccc(N2CC(C(=O)Nc3nnc(SCC(=O)N4CCOCC4)s3)CC2=O)cc1` (configuration not stated) gave pPAFAH FP inh inactive, PAFAH1B3 FP inh inactive, PAFAH2 inh inactive, IMP-1 inhibitor inactive, VIM-2 inhibitor inactive and PAFAH1B2 inh inactive.
For CC(=O)c1cccc(-c2ccc3c(=O)[nH]c(Nc4ccccc4)cc3c2)c1 the results were pPAFAH FP inh 48, PAFAH1B3 FP inh 52, PAFAH2 inh inactive, PAFAH1B2 inh inactive and pPAFAH FP conf 28.
